# Test results reported in ChEMBL document CHEMBL3826928, “Incorporation of Phosphonate into Benzonaphthyridine Toll-like Receptor 7 Agonists for Adsorption to Aluminum Hydroxide” (J Med Chem, 2016).
# Legend:
# [1] = molecular target: T1, Toll-like receptor 7 (Homo sapiens, UniProt Q9NYK1); assay: Agonist activity at human TLR7 expressed in HEK293 cells incubated for 6 hrs by luciferase reporter gene assay; type: cell-based
# T1 sequence (Q9NYK1 whole entry): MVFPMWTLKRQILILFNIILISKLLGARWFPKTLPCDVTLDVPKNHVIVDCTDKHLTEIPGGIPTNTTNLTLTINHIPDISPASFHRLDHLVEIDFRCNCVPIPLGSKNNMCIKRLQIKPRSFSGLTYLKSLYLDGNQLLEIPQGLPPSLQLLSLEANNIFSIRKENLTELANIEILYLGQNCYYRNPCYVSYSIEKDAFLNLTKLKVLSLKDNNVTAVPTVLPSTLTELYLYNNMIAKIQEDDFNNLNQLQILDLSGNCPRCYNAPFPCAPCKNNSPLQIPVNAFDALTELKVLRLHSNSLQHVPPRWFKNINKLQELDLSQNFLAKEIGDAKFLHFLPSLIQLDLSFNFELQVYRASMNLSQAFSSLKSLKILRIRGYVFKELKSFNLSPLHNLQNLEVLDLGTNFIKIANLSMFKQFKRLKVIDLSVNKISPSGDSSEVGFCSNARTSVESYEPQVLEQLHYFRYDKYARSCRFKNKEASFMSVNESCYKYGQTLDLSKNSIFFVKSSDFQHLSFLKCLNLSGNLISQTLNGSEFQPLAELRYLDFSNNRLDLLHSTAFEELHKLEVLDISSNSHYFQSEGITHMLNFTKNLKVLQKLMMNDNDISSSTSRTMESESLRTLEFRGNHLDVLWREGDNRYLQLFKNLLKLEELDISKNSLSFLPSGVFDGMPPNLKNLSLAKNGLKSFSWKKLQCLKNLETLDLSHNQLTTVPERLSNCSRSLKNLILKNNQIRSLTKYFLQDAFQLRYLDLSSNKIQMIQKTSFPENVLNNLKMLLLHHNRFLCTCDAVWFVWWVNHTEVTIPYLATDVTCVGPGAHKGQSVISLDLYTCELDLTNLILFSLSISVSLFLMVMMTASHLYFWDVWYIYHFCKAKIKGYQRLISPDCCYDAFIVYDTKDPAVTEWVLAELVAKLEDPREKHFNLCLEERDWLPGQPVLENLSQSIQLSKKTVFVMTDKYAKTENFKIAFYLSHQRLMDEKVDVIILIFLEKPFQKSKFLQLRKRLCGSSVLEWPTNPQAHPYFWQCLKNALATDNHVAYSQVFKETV
# How it was run: (§1)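 HEK293 stably carrying NF-κB-firefly luciferase reporter plus human TLR7 (best resiquimod-responding clone), maintained under puromycin/blasticidin. 25 000 cells per well in DMEM with 3% FCS.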
# [2] = molecular target: T2, Toll-like receptor 8 (Homo sapiens) (UniProt Q9NR97); assay: Agonist activity at human TLR8 expressed in HEK293 cells up to 30 uM incubated for 6 hrs by luciferase reporter gene assay relative to resiquimod; type: cell-based
# T2 sequence (whole entry): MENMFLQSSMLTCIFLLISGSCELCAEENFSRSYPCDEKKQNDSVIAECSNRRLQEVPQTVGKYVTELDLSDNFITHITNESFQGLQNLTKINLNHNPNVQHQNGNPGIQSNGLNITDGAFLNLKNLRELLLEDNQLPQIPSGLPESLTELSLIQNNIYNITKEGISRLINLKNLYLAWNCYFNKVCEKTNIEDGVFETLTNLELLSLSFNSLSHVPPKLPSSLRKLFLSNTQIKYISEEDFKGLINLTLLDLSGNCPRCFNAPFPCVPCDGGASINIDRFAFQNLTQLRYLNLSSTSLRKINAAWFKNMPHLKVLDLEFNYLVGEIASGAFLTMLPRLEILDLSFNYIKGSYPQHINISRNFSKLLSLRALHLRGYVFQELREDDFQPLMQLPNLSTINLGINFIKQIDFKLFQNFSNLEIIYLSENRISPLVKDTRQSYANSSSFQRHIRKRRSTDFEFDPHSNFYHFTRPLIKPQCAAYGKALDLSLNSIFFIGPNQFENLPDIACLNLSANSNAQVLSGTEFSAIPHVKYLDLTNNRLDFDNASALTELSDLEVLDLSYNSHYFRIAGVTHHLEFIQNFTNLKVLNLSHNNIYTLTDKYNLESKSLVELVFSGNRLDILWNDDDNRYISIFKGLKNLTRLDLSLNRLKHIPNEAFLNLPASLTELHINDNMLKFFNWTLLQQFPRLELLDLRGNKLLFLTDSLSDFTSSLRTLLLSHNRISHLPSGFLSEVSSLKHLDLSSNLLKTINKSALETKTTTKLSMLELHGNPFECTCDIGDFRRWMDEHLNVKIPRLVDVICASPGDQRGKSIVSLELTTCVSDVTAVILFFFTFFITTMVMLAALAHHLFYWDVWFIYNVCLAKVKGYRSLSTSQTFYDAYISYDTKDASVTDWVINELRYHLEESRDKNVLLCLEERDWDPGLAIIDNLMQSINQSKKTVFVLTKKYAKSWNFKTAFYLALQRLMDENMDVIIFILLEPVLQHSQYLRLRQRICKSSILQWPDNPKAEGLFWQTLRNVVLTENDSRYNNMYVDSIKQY
# [3] = Adsorption on alum in pH 6.5 histidine buffer assessed as compound adsorbed at 1 mg/ml incubated for 1 hr by LC-MS analysis relative to control; type: physicochemical; conditions: pH 6.5, 1 h
# How it was run: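 Compound dissolved in endotoxin-free water, then combined with Alhydrogel alum suspension and 100 mM histidine pH 6.5 stock; final 1 mg/mL compound, 3 mg/mL alum in 10 mM histidine, gently agitated 1 h at room temperature. Aliquot centrifuged 13 000 rpm 10 min; supernatant analysed by LCMS against nonadsorbed reference to give unbound fraction, bound fraction derived indirectly.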
# [4] = Adsorption on alum in pH 6.5 histidine buffer assessed as compound adsorbed at 1 mg/ml incubated for 1 hr in presence of inorganic phosphate by LC-MS analysis; type: physicochemical; conditions: pH 6.5, 1 h
# [5] = molecular target: T3, Toll-like receptor 7 (Homo sapiens) (UniProt Q9NYK1); assay: Agonist activity at human TLR7 expressed in HEK293 cells incubated for 6 hrs by luciferase reporter gene assay relative to resiquimod; type: cell-based; how it was run: as §1
# T3 sequence (whole entry): T1 sequence (Q9NYK1 whole entry)
# [6] = molecular target: T3, Toll-like receptor 7 (Homo sapiens); assay: Agonist activity at TLR7 in human PBMC assessed as induction of IL-6 secretion in supernatant after 18 hrs relative to resiquimod; type: cell-based
# How it was run: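 Isolated human PBMCs washed in PBS, resuspended in RPMI1640 with 10% heat-inactivated FBS, pyruvate, HEPES, at 1 × 10⁶ cells/mL. Compounds as in-situ sodium salts from 10 mM aqueous stocks, 3-fold 10-point dilutions from 30 μM.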
EC50 [1],Activity [2],Activity [3],Activity [4],%max [5],%max [6],SMILES
39 nM,< 5%,97%,Not Active,100%,35%,Cc1cc(OCCOCCOCCC(F)(F)P(=O)(O)O)ccc1CCc1cnc2c(N)nc3cc(CCC(=O)O)ccc3c2c1
350 nM,< 5%,97%,Not Active,110%,58%,Cc1cc(OCCOCCOCCP(=O)(O)O)ccc1CCc1cnc2c(N)nc3cc(CCC(=O)O)ccc3c2c1
1200 nM,< 5%,98%,Not Active,95%,36%,Cc1ccc2c(c1)nc(N)c1ncc(CCc3ccc(OCCOCCOCCC(F)(F)P(=O)(O)O)cc3C)cc12
240 nM,< 5%,95%,Not Active,95%,35%,Cc1cc(OCCCC(F)(F)P(=O)(O)O)ccc1CCc1cnc2c(N)nc3cc(CCC(=O)O)ccc3c2c1

SMILES,EC50 [1],Activity [2],Activity [3],Activity [4],%max [5],%max [6]
Cc1ccc2c(c1)nc(N)c1ncc(CCc3ccc(OCCCP(=O)(O)O)cc3C)cc12,230 nM,< 5%,ND(Insoluble),–,–,–
